Source: PubChem (several laboratories)
The list is not random: actives were taken first. Their share in the collection is about 2.2%.
CXCR6 block – CXCR6 receptor inhibitors, primary screen, cell-based, beta-arrestin, luminescence, CHO-K1 PathHunter, 1536-well; C-X-C chemokine receptor type 6 (Homo sapiens), O00574; inhibition, % at 20 µM; 360,000 tested, 0.36% active; AID 602244, 2012; in the data active means inhibition above about 34%, passing the limit was not always enough;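 further: antagonist mode with CXCL16 agonist at 10 nM final; 0% = 10 nM CXCL16 with DMSO and 100% = unstimulated wells without agonist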
CCR6 antagonist – CCR6 receptor antagonists, primary screen, cell-based, CHO-K1, luminescence, beta-arrestin, uHTS; CHO-K1 CCR6 PathHunter beta-arrestin, CCL20-stimulated; inhibition, % at 20 µM; 340,000 tested, 0.49% active;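 active means compounds whose inhibition of the agonist-driven luminescence signal at 20 µM reaches about 50%, limit read from the data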;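 further: cells stimulated with CCL20 at 14 nM final; plate controls were DMSO with CCL20 for no effect and DMSO without agonist for full effect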
EBI2 block – EBI2 receptor antagonists, beta-arrestin recruitment, primary screen, cell-based, luminescence, 7a,25-OHC stimulation, uHTS; G-protein coupled receptor 183 (Homo sapiens), P32249; 7a,25-OHC stimulated; inhibition, % at 5 µM; 360,000 tested, 0.81% active; in the data active means inhibition above about 38%;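 further: enzyme fragment complementation signal reports receptor beta-arrestin coupling in cells; 0% = agonist plus DMSO wells and 100% = wells without agonist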
APJ antag – antagonists of human apelin receptor APJ, primary screen, CHO-K1 cells, beta-arrestin complementation, luminescence; inhibition, % at 20 µM; 330,000 tested, 0.32% active; P35414;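 active means inhibition above about 40% at 20 µM, limit read from the data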;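 further: cells challenged with 10 nM apelin-13 agonist together with compound; plate controls were apelin-13 plus DMSO wells for no effect and DMSO wells lacking apelin-13 for full effect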
APJ ag – agonists of human apelin receptor APJ, primary screen, CHO-K1 cells, PathHunter beta-arrestin, luminescence | 0% DMSO wells, 100% apelin | activation, % at 20 µM | P35414 | 330,000 tested, 0.11% active;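 active means activation more than six SD over the plate average, tested at 20 µM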;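 further: 0% = DMSO alone and 100% = apelin-13 at 10 nM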
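Assay system: engineered CHO-K1 APJ arrestin reporter cells; Amount: 1000 CHO-K1 reporter cells seeded per well; Dosing: one dose, 20 µM compound, 1% DMSO; Times: compound stimulation 90 min at 25 °C, detection 60 min; Measured by: luminescent beta-gal fragment complementation, chemiluminescent substrate; Read-out: APJ–arrestin association signal; Controls: DMSO vs Apelin-13 10 nM.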
HTR2A ag – mouse Htr2a agonists via beta-arrestin recruitment, primary screen, cell-based, luminescence; 360,000 tested, 0.66% active; CHO-K1 mHTR2A beta-arrestin complementation; percent of 30 µM serotonin response; activation, % at 7.6 µM;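 active means activation above a run cutoff, the mean activation of all tested compounds plus 3 SD, cut at about 14% in these data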;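 further: 0% = plate median of compound wells and 100% = 30 µM serotonin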
Target sequence (P35363 whole entry, looked up): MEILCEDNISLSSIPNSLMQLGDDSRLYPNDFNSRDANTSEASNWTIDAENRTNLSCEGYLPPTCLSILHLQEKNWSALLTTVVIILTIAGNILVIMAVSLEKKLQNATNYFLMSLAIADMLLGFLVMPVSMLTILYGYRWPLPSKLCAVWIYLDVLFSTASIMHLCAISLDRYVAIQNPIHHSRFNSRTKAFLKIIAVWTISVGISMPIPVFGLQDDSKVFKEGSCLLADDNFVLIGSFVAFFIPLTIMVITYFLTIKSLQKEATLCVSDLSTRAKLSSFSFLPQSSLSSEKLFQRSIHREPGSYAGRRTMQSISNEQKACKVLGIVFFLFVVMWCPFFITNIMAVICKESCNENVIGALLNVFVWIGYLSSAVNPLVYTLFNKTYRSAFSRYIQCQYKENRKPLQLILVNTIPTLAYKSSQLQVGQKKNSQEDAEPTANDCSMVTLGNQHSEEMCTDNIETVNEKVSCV
OPRM1 ag – OPRM1 agonists via beta-arrestin recruitment, confirmation, counter-screen for mouse HTR2A agonist project, cell-based, luminescence, single concentration | U2OS OPRM1 beta-arrestin PathHunter; DMSO 0%, DAMGO 9.3 µM 100% | 2,300 tested, 5.3% active | AID 624380, 2012 | shares compounds with HTR2A ag | activation, % at 9.3 µM;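 active means mean activation above the mean of DMSO-only wells plus 3 SD, cut at about 0.5% in these data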
m5-HT2A ag conf – mouse HTR2A agonists, beta-arrestin recruitment, confirmation, cell-based, luminescence, CHO-K1 PathHunter, triplicate; DMSO 0%, 30 µM serotonin 100%; AID 624381, 2012; 2,300 tested, 19% active; shares compounds with HTR2A ag; activation, % at 7.6 µM;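 active means mean activation across triplicates above the hit threshold derived in the original primary screen, cut at about 15% in these data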
Active calls of the source: *; ! = not active in a repeat.

O=c1cccc2n1CC1CC2CN(C(c2cccc(F)c2)c2sc3ncnn3c2O)C1 (stereo not drawn) was read as CXCR6 block -10, CCR6 antagonist 8, EBI2 block -1, APJ antag 18, APJ ag 4, HTR2A ag 16*, OPRM1 ag 0 and m5-HT2A ag conf 3.
For COc1ccc(CC2=NCCc3cc(OC)c(OC)cc32)cc1OC the results were CXCR6 block 9, EBI2 block -3 and HTR2A ag -4.
CCCN1CCc2cccc3c2[C@H]1Cc1ccc(O)c(O)c1-3 was read as CXCR6 block -8, CCR6 antagonist 9, EBI2 block 6, APJ antag -38, APJ ag 7, HTR2A ag 62*, OPRM1 ag 1.4* and m5-HT2A ag conf 136*.
Cc1nc2cc(OC(=O)N(C)Cc3cccc(-c4ccncc4)c3)ccc2s1 was read as CXCR6 block -7, EBI2 block 23, HTR2A ag 20*, OPRM1 ag 0 and m5-HT2A ag conf -4.
For COc1cccc(C)c1NC1=NCCO1 the results were CXCR6 block 1, EBI2 block 15 and HTR2A ag -3.
Screening CN(C)CC(C(=O)Cc1ccccc1)c1ccccc1 (stereo not drawn) returned CXCR6 block -6, CCR6 antagonist -21, EBI2 block -26 and HTR2A ag -1.
Screening CC12CC3CC(C)(C1)CC(N)(C3)C2 returned CXCR6 block 3, CCR6 antagonist 4, EBI2 block 4, APJ antag 13, APJ ag 0, HTR2A ag 18*!, OPRM1 ag 0 and m5-HT2A ag conf 4.
Screening CC1=C(C)CC2(CC1)C(=O)NC(=O)NC2=O returned CXCR6 block 6, CCR6 antagonist 1, EBI2 block -1 and HTR2A ag -1.
For COC1CC2C=C(C)C=CC=CC(=O)NC(c3ccccc3)CC=CCCC(O)CC(=O)C2=C1O (stereo not drawn) the results were CXCR6 block 31, EBI2 block -3, HTR2A ag 21*, OPRM1 ag 6.0* and m5-HT2A ag conf 19*.
For CC1=NN=C(c2ccc(N)cc2)c2cc3c(cc2C1)OCO3 the results were CXCR6 block 10, CCR6 antagonist 28, EBI2 block -7, APJ antag -19, APJ ag 20, HTR2A ag 31*, OPRM1 ag 0 and m5-HT2A ag conf 40*.
For O=C1NCCCCC1(Cl)Cl the results were CXCR6 block -5, CCR6 antagonist 1, EBI2 block 0, HTR2A ag 17*, OPRM1 ag 0 and m5-HT2A ag conf 3.
For CCN1C(=O)C(=Cc2ccc(N3CCOCC3)o2)C(=O)N(CC)C1=S the results were CXCR6 block -1, CCR6 antagonist 14, EBI2 block -12, APJ antag 27, APJ ag -8 and HTR2A ag -2.
O=C(OCc1ccccc1)N1CCC2CC1c1cc(N3Cc4ccccc4-n4nncc4C3)ccc12 (stereo not drawn) was read as CXCR6 block 21, EBI2 block 21 and HTR2A ag -1.
COc1ccc(C2=CC(c3ccc4c(c3)OCO4)c3c(c4ccccc4oc3=O)O2)cc1OC (stereo not drawn) was read as CXCR6 block 5, CCR6 antagonist 1, EBI2 block -1 and HTR2A ag -5.
`O=S(=O)(c1cc(Cl)cc(Cl)c1)N1Cc2cc(-c3cccc(F)c3)ccc2-n2nncc2C1` gave CXCR6 block 4, EBI2 block 30, HTR2A ag 14*, OPRM1 ag 0 and m5-HT2A ag conf -2.
Cc1ccc(NC2=NCCCS2)c(C)c1C was read as CXCR6 block 14, CCR6 antagonist 1, EBI2 block 1, APJ antag 5, APJ ag -2, HTR2A ag 19*, OPRM1 ag 0 and m5-HT2A ag conf 15*.
Screening Oc1c(Cl)cccc1Cc1cc(Cl)cc(Cl)c1O returned CXCR6 block -8, CCR6 antagonist -8, EBI2 block -2 and HTR2A ag 5.
For CC1c2ccccc2-n2nncc2CN1C (stereo not drawn) the results were CXCR6 block 7, CCR6 antagonist -5, EBI2 block -2 and HTR2A ag -1.
For CCCCn1nnnc1C(c1ccnc2ccccc12)N1CCC2(CC1)C(=O)NCN2c1ccccc1 (stereo not drawn) the results were CXCR6 block 2, EBI2 block 9 and HTR2A ag -3.
N#CC1c2ccccc2C=CN1C(=O)c1ccc(N(CCCl)CCCl)cc1 (stereo not drawn) was read as CXCR6 block 3, EBI2 block -6, HTR2A ag 24*, OPRM1 ag 0 and m5-HT2A ag conf -5.
O=c1[nH]c2ccccc2n1C1CCN(C(c2cc3ccccc3o2)c2nnnn2-c2ccc3c(c2)OCCO3)CC1 (stereo not drawn) was read as CXCR6 block -4, EBI2 block -24 and HTR2A ag 4.
For COc1cccc(C(c2nnnn2C2CCCCC2)N2CCC3(CC2)C(=O)NCN3c2ccccc2)c1OC (stereo not drawn) the results were CXCR6 block -1, EBI2 block 1 and HTR2A ag -4.
